Data published in ChEMBL document CHEMBL3797061, “Characterizing the Covalent Targets of a Small Molecule Inhibitor of the Lysine Acetyltransferase P300” (ACS Med Chem Lett, 2016).
The source made the active and inactive calls. The rule behind the calls is not given here.

Key:
HEK293 [1] = assay: Binding affinity to HEK293 proteomes incubated for 16 hrs using TAMRA-azide dye by SDS-PAGE based fluorescence analysis; assay type: cell-based; details: Homo sapiens
In short: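 HEK-293 cell lysate was incubated 16 h with alkyne probe (5–50 μM) and then conjugated to a fluorescent azide by Cu-catalysed [3+2] cycloaddition. Reactions were quenched in loading buffer without boiling. Proteins were resolved by SDS-PAGE and covalent labeling was imaged by in-gel fluorescence.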

[2] = biological target: Tubulin alpha-1B chain (Homo sapiens) (UniProt P68363); assay: Binding affinity to TUBA1B in HEK293 proteomes assessed as spectral count ratio at 20 uM incubated for 16 hrs by TAMRA biotin-azide dye based LC-MS/MS analysis relative to control
In short: (§1)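 HEK-293 proteome labeled with alkyne probe, then enriched and identified by LC–MS/MS. Spectral counts compared with a no-probe control.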

[3] = biological target: Tubulin alpha-1A chain (Homo sapiens) (UniProt Q71U36); assay: Binding affinity to TUBA1A in HEK293 proteomes assessed as spectral count ratio at 20 uM incubated for 16 hrs by TAMRA biotin-azide dye based LC-MS/MS analysis relative to control; in short: as §1
[4] = biological target: Tubulin alpha-1C chain (Homo sapiens) (UniProt Q9BQE3); assay: Binding affinity to TUBA1C in HEK293 proteomes assessed as spectral count ratio at 20 uM incubated for 16 hrs by TAMRA biotin-azide dye based LC-MS/MS analysis relative to control; in short: as §1
[5] = biological target: Tubulin beta-5 chain (Homo sapiens) (UniProt P07437); assay: Binding affinity to TUBB in HEK293 proteomes assessed as spectral count ratio at 20 uM incubated for 16 hrs by TAMRA biotin-azide dye based LC-MS/MS analysis relative to control; in short: as §1
Sequence of Tubulin beta-5 chain (Homo sapiens) (P07437 whole entry): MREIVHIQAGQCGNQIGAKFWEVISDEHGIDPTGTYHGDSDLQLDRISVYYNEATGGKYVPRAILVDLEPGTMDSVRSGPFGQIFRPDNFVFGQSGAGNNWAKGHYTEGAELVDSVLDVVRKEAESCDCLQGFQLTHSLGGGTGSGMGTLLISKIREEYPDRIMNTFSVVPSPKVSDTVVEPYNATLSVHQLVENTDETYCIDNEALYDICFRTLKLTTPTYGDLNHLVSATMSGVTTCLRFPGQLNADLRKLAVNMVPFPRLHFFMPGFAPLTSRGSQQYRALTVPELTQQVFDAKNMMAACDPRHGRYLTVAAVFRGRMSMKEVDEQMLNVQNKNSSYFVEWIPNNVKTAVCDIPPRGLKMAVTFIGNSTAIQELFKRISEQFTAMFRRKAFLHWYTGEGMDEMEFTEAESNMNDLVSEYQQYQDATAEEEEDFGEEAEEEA

[6] = biological target: Tubulin alpha-8 chain (Homo sapiens) (UniProt Q9NY65); assay: Binding affinity to TUBA8 in HEK293 proteomes assessed as spectral count ratio at 20 uM incubated for 16 hrs by TAMRA biotin-azide dye based LC-MS/MS analysis relative to control; in short: as §1
Sequence of Tubulin alpha-8 chain (Homo sapiens) (Q9NY65 whole entry): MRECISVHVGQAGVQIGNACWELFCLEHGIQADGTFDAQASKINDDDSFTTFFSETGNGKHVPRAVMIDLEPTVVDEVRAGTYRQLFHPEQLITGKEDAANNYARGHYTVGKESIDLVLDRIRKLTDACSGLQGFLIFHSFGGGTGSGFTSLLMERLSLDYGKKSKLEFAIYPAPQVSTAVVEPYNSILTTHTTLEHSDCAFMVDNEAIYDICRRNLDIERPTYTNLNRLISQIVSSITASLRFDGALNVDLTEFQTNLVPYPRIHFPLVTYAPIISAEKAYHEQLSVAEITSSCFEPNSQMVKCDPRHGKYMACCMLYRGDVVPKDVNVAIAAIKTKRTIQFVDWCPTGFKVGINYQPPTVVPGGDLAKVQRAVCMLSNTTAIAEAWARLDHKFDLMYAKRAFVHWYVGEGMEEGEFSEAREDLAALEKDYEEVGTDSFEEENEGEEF

[7] = biological target: Elongation factor 1-alpha 1 (Homo sapiens) (UniProt P68104); assay: Binding affinity to EEF1A1 in HEK293 proteomes assessed as spectral count ratio at 20 uM incubated for 16 hrs by TAMRA biotin-azide dye based LC-MS/MS analysis relative to control; in short: as §1
[8] = biological target: Tubulin beta-2A chain (Homo sapiens) (UniProt Q13885); assay: Binding affinity to TUBB2A in HEK293 proteomes assessed as spectral count ratio at 20 uM incubated for 16 hrs by TAMRA biotin-azide dye based LC-MS/MS analysis relative to control; in short: as §1
[9] = biological target: 60 kDa heat shock protein, mitochondrial (Homo sapiens) (UniProt P10809); assay: Binding affinity to HSPD1 in HEK293 proteomes assessed as spectral count ratio at 20 uM incubated for 16 hrs by TAMRA biotin-azide dye based LC-MS/MS analysis relative to control; in short: as §1
[10] = biological target: Tubulin beta-4A chain (Homo sapiens) (UniProt P04350); assay: Binding affinity to TUBB4A in HEK293 proteomes assessed as spectral count ratio at 20 uM incubated for 16 hrs by TAMRA biotin-azide dye based LC-MS/MS analysis relative to control; in short: as §1
[11] = biological target: D-3-phosphoglycerate dehydrogenase (Homo sapiens) (UniProt O43175); assay: Binding affinity to PHGDH in HEK293 proteomes at 20 uM incubated for 16 hrs by TAMRA biotin-azide dye based LC-MS/MS analysis; assay type: cell-based; in short: as §1
[12] = biological target: Alpha-enolase (Homo sapiens) (UniProt P06733); assay: Binding affinity to ENO1 in HEK293 proteomes assessed as spectral count ratio at 20 uM incubated for 16 hrs by TAMRA biotin-azide dye based LC-MS/MS analysis relative to control; in short: as §1
[13] = biological target: Heterogeneous nuclear ribonucleoprotein H (Homo sapiens) (UniProt P31943); assay: Binding affinity to HNRNPH1 in HEK293 proteomes at 20 uM incubated for 16 hrs by TAMRA biotin-azide dye based LC-MS/MS analysis; assay type: cell-based; in short: as §1
Sequence of Heterogeneous nuclear ribonucleoprotein H (Homo sapiens) (P31943 whole entry): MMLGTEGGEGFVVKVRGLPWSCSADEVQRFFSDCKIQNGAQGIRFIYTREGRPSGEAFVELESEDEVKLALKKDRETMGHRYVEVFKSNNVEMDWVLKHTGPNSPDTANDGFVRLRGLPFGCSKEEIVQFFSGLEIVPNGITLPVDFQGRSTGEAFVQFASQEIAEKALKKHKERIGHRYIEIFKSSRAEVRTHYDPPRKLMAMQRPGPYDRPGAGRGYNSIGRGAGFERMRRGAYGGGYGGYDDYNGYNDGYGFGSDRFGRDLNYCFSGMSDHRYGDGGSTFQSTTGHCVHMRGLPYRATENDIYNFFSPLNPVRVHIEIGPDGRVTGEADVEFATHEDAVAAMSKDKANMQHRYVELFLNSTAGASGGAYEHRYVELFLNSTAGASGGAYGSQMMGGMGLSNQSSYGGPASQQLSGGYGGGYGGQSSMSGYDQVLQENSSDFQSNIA

[14] = biological target: Eukaryotic initiation factor 4A-I (Homo sapiens) (UniProt P60842); assay: Binding affinity to EIF4A1 in HEK293 proteomes assessed as spectral count ratio at 20 uM incubated for 16 hrs by TAMRA biotin-azide dye based LC-MS/MS analysis relative to control; in short: as §1
Sequence of Eukaryotic initiation factor 4A-I (Homo sapiens) (P60842 whole entry): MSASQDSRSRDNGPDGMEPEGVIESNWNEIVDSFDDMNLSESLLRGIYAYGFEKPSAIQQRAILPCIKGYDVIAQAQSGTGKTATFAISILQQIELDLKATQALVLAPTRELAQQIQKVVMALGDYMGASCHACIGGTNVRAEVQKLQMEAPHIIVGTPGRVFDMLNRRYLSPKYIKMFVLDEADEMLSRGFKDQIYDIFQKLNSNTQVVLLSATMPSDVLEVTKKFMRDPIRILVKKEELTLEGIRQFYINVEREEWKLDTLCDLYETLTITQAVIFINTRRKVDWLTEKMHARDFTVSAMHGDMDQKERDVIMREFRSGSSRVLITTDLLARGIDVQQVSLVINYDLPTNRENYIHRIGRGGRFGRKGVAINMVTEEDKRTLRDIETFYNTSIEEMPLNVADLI

[15] = biological target: Creatine kinase B-type (Homo sapiens) (UniProt P12277); assay: Binding affinity to CKB in HEK293 proteomes assessed as spectral count ratio at 20 uM incubated for 16 hrs by TAMRA biotin-azide dye based LC-MS/MS analysis relative to control; in short: as §1
Sequence of Creatine kinase B-type (Homo sapiens) (P12277 whole entry): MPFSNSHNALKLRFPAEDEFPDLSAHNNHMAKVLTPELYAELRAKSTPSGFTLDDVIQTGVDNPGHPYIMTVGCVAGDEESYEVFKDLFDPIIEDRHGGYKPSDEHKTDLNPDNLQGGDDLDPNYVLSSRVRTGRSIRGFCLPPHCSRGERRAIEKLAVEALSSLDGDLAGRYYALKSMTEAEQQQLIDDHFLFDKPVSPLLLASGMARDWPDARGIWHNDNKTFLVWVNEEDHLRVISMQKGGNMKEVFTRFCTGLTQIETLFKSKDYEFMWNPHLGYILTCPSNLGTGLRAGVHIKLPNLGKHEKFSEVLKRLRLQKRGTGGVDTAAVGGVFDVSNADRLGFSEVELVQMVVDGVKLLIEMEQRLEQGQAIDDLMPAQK

[16] = biological target: Pyruvate kinase PKM (Homo sapiens) (UniProt P14618); assay: Binding affinity to PKM in HEK293 proteomes assessed as spectral count ratio at 20 uM incubated for 16 hrs by TAMRA biotin-azide dye based LC-MS/MS analysis relative to control; in short: as §1
Sequence of Pyruvate kinase PKM (Homo sapiens) (P14618 2-531 limits assumed): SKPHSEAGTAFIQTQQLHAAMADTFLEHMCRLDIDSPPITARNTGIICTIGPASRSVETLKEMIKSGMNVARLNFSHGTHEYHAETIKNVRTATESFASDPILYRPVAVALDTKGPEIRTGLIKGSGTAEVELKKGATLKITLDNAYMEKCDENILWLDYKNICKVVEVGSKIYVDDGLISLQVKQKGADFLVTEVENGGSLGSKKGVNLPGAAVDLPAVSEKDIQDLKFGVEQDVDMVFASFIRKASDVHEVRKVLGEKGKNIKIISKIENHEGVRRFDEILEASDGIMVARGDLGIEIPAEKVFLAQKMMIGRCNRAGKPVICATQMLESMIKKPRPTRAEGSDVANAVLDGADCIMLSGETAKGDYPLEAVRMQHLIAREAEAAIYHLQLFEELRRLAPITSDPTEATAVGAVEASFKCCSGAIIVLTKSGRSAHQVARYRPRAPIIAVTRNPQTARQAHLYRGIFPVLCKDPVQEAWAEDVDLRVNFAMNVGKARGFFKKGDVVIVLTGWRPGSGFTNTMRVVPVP

[17] = biological target: Heat shock protein HSP 90-beta (Homo sapiens) (UniProt P08238); assay: Binding affinity to HSP90AB1 in HEK293 proteomes assessed as spectral count ratio at 20 uM incubated for 16 hrs by TAMRA biotin-azide dye based LC-MS/MS analysis relative to control; in short: as §1
[18] = biological target: Actin, cytoplasmic 1 (Homo sapiens) (UniProt P60709); assay: Binding affinity to ACTB in HEK293 proteomes assessed as spectral count ratio at 20 uM incubated for 16 hrs by TAMRA biotin-azide dye based LC-MS/MS analysis relative to control; in short: as §1
[19] = biological target: Heat shock 70 kDa protein 1A/1B (Homo sapiens) (UniProt P0DMV8+P0DMV9); assay: Binding affinity to HSPA1A/HSPA1B in HEK293 proteomes assessed as spectral count ratio at 20 uM incubated for 16 hrs by TAMRA biotin-azide dye based LC-MS/MS analysis relative to control; assay type: protein assay; in short: as §1
HEK293 [20] = assay: Binding affinity to HEK293 proteomes at 1 uM incubated for 16 hrs using TAMRA-azide dye by SDS-PAGE based fluorescence analysis in presence of iodoacetamide; assay type: cell-based; details: Homo sapiens
In short: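 Proteomes were preincubated with iodoacetamide before alkyne-probe treatment. Probe labeling then proceeded by click conjugation to a fluorescent azide, SDS-PAGE without boiling, and fluorescence imaging to test for cysteine-directed labeling.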

HEK293 [21] = assay: Binding affinity to HEK293 proteomes assessed as compound-Cysteine adduct formation at 1 uM incubated for 24 hrs by LC-MS/MS analysis; assay type: cell-based; details: Homo sapiens
[22] = biological target: Histone acetyltransferase p300 (Homo sapiens, UniProt Q09472); assay: Inhibition of recombinant P300 catalytic domain (1284 to 1673 residues) (unknown origin) using FITC- histone H4 peptide (1 to 19 residues) as substrate by electrophoretic mobility shift assay
Sequence of Histone acetyltransferase p300 (Q09472 whole entry, the tested form may be a part): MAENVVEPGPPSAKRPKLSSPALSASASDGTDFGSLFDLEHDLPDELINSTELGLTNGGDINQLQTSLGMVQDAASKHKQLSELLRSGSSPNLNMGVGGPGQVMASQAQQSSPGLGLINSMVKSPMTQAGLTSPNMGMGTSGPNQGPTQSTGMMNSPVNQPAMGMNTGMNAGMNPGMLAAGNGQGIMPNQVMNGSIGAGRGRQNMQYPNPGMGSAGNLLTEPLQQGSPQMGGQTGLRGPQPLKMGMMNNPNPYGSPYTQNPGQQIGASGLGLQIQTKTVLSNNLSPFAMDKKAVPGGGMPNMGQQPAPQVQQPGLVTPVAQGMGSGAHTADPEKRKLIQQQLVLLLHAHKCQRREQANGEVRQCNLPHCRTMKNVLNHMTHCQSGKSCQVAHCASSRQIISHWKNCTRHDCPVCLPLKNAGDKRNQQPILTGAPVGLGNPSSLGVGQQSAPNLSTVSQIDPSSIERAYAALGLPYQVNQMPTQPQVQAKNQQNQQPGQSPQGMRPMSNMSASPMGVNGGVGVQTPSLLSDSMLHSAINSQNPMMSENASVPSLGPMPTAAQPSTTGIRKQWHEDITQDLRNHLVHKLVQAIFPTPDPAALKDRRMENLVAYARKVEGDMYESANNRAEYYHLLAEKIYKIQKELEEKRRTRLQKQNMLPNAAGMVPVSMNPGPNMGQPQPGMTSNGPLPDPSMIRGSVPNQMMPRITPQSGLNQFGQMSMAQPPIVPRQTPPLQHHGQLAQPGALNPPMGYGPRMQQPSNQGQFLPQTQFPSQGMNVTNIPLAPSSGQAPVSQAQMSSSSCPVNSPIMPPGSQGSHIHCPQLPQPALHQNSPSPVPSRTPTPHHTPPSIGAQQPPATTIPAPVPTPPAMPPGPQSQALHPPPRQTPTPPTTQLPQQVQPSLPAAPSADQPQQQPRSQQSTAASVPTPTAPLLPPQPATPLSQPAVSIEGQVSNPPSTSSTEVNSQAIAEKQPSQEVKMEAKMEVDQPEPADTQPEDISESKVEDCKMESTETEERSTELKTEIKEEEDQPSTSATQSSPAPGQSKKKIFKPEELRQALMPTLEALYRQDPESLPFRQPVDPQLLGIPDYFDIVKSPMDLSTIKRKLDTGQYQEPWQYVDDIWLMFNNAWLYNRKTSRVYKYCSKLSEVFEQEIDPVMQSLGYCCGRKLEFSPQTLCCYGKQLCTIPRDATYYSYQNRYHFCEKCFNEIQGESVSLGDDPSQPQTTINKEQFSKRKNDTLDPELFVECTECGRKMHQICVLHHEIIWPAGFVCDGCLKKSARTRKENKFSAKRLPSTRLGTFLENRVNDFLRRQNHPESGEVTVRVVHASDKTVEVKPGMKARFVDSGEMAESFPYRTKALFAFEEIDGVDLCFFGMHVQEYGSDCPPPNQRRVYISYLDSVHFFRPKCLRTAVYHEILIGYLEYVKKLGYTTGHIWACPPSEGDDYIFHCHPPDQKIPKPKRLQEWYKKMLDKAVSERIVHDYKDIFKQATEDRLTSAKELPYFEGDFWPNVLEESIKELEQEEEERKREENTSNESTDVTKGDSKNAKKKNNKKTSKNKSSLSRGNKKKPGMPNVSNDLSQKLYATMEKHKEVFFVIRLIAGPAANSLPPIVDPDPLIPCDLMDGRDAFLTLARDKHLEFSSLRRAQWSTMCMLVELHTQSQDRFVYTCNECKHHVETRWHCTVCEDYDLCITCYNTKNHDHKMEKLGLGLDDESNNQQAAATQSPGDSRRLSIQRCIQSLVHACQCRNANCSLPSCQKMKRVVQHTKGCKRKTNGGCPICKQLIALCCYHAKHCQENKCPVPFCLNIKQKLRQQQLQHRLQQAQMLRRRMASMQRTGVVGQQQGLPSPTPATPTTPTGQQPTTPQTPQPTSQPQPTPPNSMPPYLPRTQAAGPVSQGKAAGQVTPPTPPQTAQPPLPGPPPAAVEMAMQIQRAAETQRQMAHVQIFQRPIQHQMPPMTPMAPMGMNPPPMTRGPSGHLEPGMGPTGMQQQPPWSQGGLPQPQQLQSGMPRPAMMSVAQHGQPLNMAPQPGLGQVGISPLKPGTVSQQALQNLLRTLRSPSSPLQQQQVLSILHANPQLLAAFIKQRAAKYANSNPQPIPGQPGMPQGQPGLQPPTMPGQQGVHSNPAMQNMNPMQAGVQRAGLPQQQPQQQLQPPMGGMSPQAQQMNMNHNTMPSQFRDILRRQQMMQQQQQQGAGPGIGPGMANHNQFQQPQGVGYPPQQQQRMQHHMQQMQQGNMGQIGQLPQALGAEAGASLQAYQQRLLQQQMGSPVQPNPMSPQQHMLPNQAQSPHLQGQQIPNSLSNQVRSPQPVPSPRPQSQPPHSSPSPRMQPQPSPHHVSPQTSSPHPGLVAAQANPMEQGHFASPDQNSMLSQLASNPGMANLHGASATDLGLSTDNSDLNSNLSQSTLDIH

Tubulin (Sus scrofa) = Tubulin (Sus scrofa) (UniProt P02554+P02550); assay: Inhibition of porcine brain tubulin polymerization assessed as decrease in rate of microtubule formation incubated up to 1 hr by fluorescence analysis
In short: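 Porcine tubulin was preincubated with compound and polymerization was then followed by a fluorescence assay. Read-outs were the rate of microtubule formation and final polymer mass. CaCl2 served as the positive control for inhibition.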

C#CCNC(=O)c1ccc(N2N=C(C)/C(=C/c3ccc(-c4cc(C)c(C)cc4[N+](=O)[O-])o3)C2=O)cc1
Activity (HEK293 [1]): Dose-dependent effect | fold change (FC) [2]: 25 | fold change (FC) [3]: 25 | fold change (FC) [4]: 25 | fold change (FC) [5]: 36 | fold change (FC) [6]: 64 | fold change (FC) [7]: 12 | fold change (FC) [8]: 25 | fold change (FC) [9]: 24 | fold change (FC) [10]: 19 | Activity [11]: Active | fold change (FC) [12]: 7 | Activity [13]: Active | fold change (FC) [14]: 17 | fold change (FC) [15]: 9 | fold change (FC) [16]: 16 | fold change (FC) [17]: 16 | fold change (FC) [18]: 4 | fold change (FC) [19]: 8 | Activity (HEK293 [20]): inactive | Activity (HEK293 [21]): Active | IC50 [22]: 14.1 µM

CC1=NN(c2ccc(C(=O)O)cc2)C(=O)/C1=C\c1ccc(-c2cc(C)c(C)cc2[N+](=O)[O-])o1
inhibition (Tubulin (Sus scrofa)): Dose-dependent effect
